# Reference: ChEMBL document CHEMBL1914380, “Polyalkoxybenzenes from plants. 5. Parsley seed extract in synthesis of azapodophyllotoxins featuring strong tubulin destabilizing activity in the sea urchin embryo and cell culture assays” (J Med Chem, 2011)
# Active and inactive are the calls of the source. No cut-off for these calls is given here.
# System: P388
# Experiment: Cytotoxicity against mouse P388 cells assessed as cell viability after 48 hrs by trypan blue exclusion assay
# Assay type: functional, cell-based
# Conditions: P388, 48 h
row,SMILES,IC50 [nM]
1,COc1ccc(C2C3=C(COC3=O)Nc3cc4c(cc32)OCO4)cc1OC (stereo unspecified),131

# System: Paracentrotus lividus
# Experiment: Antimitotic activity against Paracentrotus lividus embryo assessed as formation of tuberculate egg at 100 nM after 6 hrs post fertilization by microscopic analysis
# Assay type: functional, organism-based
# Conditions: not given
row,SMILES,Activity
1,COc1cc(C2C3=C(COC3=O)Nc3cc4c(cc32)OCO4)cc2c1OCO2 (racemic),Active

# System: A549
# Experiment: Induction of apoptosis in human A549 cells assessed as early apoptotic cells at 10 to 100 nM after 48 hrs by annexin-V FITC/7-ADD staining-based flow cytometric analysis
# Assay type: functional, cell-based
# Conditions: not given
row,SMILES,Activity
1,COC(=O)Nc1nc2cc(C(=O)c3cccs3)ccc2[nH]1,Active
2,COc1cc(C2C3=C(COC3=O)Nc3cc4c(cc32)OCO4)cc(OC)c1OC (stereo unspecified),Active

# System: A549
# Experiment: Inhibition of microtubule polymerization in human A549 cells assessed as total disruption of interphase microtubule network at 0.5 uM after 8 hrs by immunofluorescence microscopy
# Assay type: cell-based
# Conditions: not given
# Outline: (§1)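 A549 cells incubated 8 h with compound at 0.1, 0.5, 1 and 5 μM; DMSO vehicle as negative control. Microtubules labelled by indirect immunofluorescence and examined by fluorescence microscopy. Value is the concentration giving total interphase microtubule disassembly, from three independent experiments.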
row,SMILES,inhibition
1,COc1cc(C2C3=C(COC3=O)Nc3cc4c(cc32)OCCO4)cc2c1OCO2 (stereo unspecified),Active
2,COc1cc(C2C3=C(COC3=O)Nc3cc4c(cc32)CCC4)cc2c1OCO2 (stereo unspecified),Active
3,COc1cc(C2C3=C(COC3=O)Nc3cc4c(cc32)OCO4)c(OC)c(OC)c1OC (stereo unspecified),Active
4,COc1cc(C2C3=C(COC3=O)Nc3cc4c(c(OC)c32)OCO4)cc(OC)c1OC (stereo unspecified),Active
5,COc1ccc(C2C3=C(COC3=O)Nc3cc4c(cc32)OCO4)cc1OC (stereo unspecified),Active
6,COc1cc(C2C3=C(COC3=O)Nc3cc4c(cc32)OCO4)cc2c1OCO2 (racemic),Active
7,COc1cc(C2C3=C(COC3=O)Nc3cc4c(cc32)OCO4)cc(OC)c1OC (stereo unspecified),Active
8,COc1cc(C2C3=C(O)OCC3=Nc3cc4c(cc32)OCCO4)cc(OC)c1OC (stereo unspecified),Active

# System: A549
# Experiment: Cytotoxicity against human A549 cells assessed as cell viability after 24 hrs by MTT assay
# Assay type: functional, cell-based
# Conditions: A549, 24 h
# Outline: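 A549 human lung carcinoma cells; growth inhibition measured by MTT assay. IC50 derived from dose-response curves, mean ± SD of three independent experiments.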
row,SMILES,IC50 [nM]
1,COc1cc(C2C3=C(COC3=O)Nc3cc4c(cc32)OCCO4)cc2c1OCO2 (stereo unspecified),64.7
2,COc1cc(C2C3=C(COC3=O)Nc3cc4c(cc32)CCC4)cc2c1OCO2 (stereo unspecified),264
3,COc1cc(C2C3=C(COC3=O)Nc3cc4c(cc32)OCO4)c(OC)c(OC)c1OC (stereo unspecified),299
4,COc1cc(C2C3=C(COC3=O)Nc3cc4c(c(OC)c32)OCO4)cc(OC)c1OC (stereo unspecified),291
5,COc1ccc(C2C3=C(COC3=O)Nc3cc4c(cc32)OCO4)cc1OC (stereo unspecified),596
6,COc1cc(C2C3=C(COC3=O)Nc3cc4c(cc32)OCO4)cc2c1OCO2 (racemic),55.2
7,COc1cc(C2C3=C(COC3=O)Nc3cc4c(cc32)OCO4)cc(OC)c1OC (stereo unspecified),2.71
8,COc1cc(C2C3=C(O)OCC3=Nc3cc4c(cc32)OCCO4)cc(OC)c1OC (stereo unspecified),9.2

# System: Paracentrotus lividus
# Experiment: Antimitotic activity against Paracentrotus lividus embryo assessed as cleavage alteration at 10 nM after 6 hrs post fertilization by microscopic analysis
# Assay type: functional, organism-based
# Conditions: not given
row,SMILES,Activity
1,COc1cc(C2C3=C(COC3=O)Nc3cc4c(cc32)OCO4)cc2c1OCO2 (racemic),Active

# System: A549
# Experiment: Inhibition of microtubule polymerization in human A549 cells assessed as total disruption of interphase microtubule network at 1 uM after 8 hrs by immunofluorescence microscopy
# Assay type: cell-based
# Conditions: not given
# Outline: as §1
row,SMILES,inhibition
1,COc1cc(C2C3=C(COC3=O)Nc3cc4c(cc32)OCCO4)cc2c1OCO2 (stereo unspecified),Active
2,COc1cc(C2C3=C(COC3=O)Nc3cc4c(cc32)CCC4)cc2c1OCO2 (stereo unspecified),Active
3,COc1cc(C2C3=C(COC3=O)Nc3cc4c(cc32)OCO4)c(OC)c(OC)c1OC (stereo unspecified),Active
4,COc1cc(C2C3=C(COC3=O)Nc3cc4c(c(OC)c32)OCO4)cc(OC)c1OC (stereo unspecified),Active
5,COc1ccc(C2C3=C(COC3=O)Nc3cc4c(cc32)OCO4)cc1OC (stereo unspecified),Active
6,COc1cc(C2C3=C(COC3=O)Nc3cc4c(cc32)OCO4)cc2c1OCO2 (racemic),Active
7,COc1cc(C2C3=C(COC3=O)Nc3cc4c(cc32)OCO4)cc(OC)c1OC (stereo unspecified),Active
8,COc1cc(C2C3=C(O)OCC3=Nc3cc4c(cc32)OCCO4)cc(OC)c1OC (stereo unspecified),Active

# System: A549
# Experiment: Inhibition of microtubule polymerization in human A549 cells assessed as total disruption of interphase microtubule network at 5 uM after 8 hrs by immunofluorescence microscopy
# Assay type: cell-based
# Conditions: not given
# Outline: as §1
row,SMILES,inhibition
1,COc1cc(C2C3=C(COC3=O)Nc3cc4c(cc32)OCCO4)cc2c1OCO2 (stereo unspecified),Active
2,COc1cc(C2C3=C(COC3=O)Nc3cc4c(cc32)CCC4)cc2c1OCO2 (stereo unspecified),Active
3,COc1cc(C2C3=C(COC3=O)Nc3cc4c(cc32)OCO4)c(OC)c(OC)c1OC (stereo unspecified),Active
4,COc1cc(C2C3=C(COC3=O)Nc3cc4c(c(OC)c32)OCO4)cc(OC)c1OC (stereo unspecified),Active
5,COc1ccc(C2C3=C(COC3=O)Nc3cc4c(cc32)OCO4)cc1OC (stereo unspecified),Active
6,COc1cc(C2C3=C(COC3=O)Nc3cc4c(cc32)OCO4)cc2c1OCO2 (racemic),Active
7,COc1cc(C2C3=C(COC3=O)Nc3cc4c(cc32)OCO4)cc(OC)c1OC (stereo unspecified),Active
8,COc1cc(C2C3=C(O)OCC3=Nc3cc4c(cc32)OCCO4)cc(OC)c1OC (stereo unspecified),Active

# System: A549
# Experiment: Cell cycle arrest in human A549 cells assessed as accumulation of cells in G2/M phase after 24 hrs by propidium iodide staining-based flow cytometry
# Assay type: functional
# Conditions: A549, 24 h
row,SMILES,EC50 [nM]
1,COc1cc(C2C3=C(COC3=O)Nc3cc4c(cc32)OCCO4)cc2c1OCO2 (stereo unspecified),119
2,COc1ccc(C2C3=C(COC3=O)Nc3cc4c(cc32)OCO4)cc1OC (stereo unspecified),230
3,COc1cc(C2C3=C(COC3=O)Nc3cc4c(cc32)OCO4)cc(OC)c1OC (stereo unspecified),16.2

# System: Paracentrotus lividus
# Experiment: Antimitotic activity against Paracentrotus lividus embryo assessed as cleavage arrest treated 10 to 25 mins post fertilization followed by 45 to 60 mins before the first mitotic cycle completion by sea urchin embryo assay
# Assay type: functional
# Conditions: not given
row,SMILES,EC [nM]
1,COc1cc(C2C3=C(COC3=O)Nc3cc4c(cc32)OCCO4)cc2c1OCO2 (stereo unspecified),50
2,COc1cc(C2C3=C(COC3=O)Nc3cc4c(cc32)CCC4)cc2c1OCO2 (stereo unspecified),20
3,COc1cc(C2C3=C(COC3=O)Nc3cc4c(cc32)OCO4)c(OC)c(OC)c1OC (stereo unspecified),4000
4,COc1cc(C2C3=C(COC3=O)Nc3cc4c(c(OC)c32)OCO4)cc(OC)c1OC (stereo unspecified),>2000
5,COc1ccc(C2C3=C(COC3=O)Nc3cc4c(cc32)OCO4)cc1OC (stereo unspecified),100
6,COc1cc(C2C3=C(COC3=O)Nc3cc4c(cc32)OCO4)cc2c1OCO2 (racemic),50
7,COc1cc(C2C3=C(COC3=O)Nc3cc4c(cc32)OCO4)cc(OC)c1OC (stereo unspecified),500
8,COc1cc(C2C3=C(O)OCC3=Nc3cc4c(cc32)OCCO4)cc(OC)c1OC (stereo unspecified),1000

# System: Paracentrotus lividus
# Experiment: Antimitotic activity against Paracentrotus lividus embryo assessed as embryo spinning treated 10 to 25 mins post fertilization followed by 45 to 60 mins before the first mitotic cycle completion by sea urchin embryo assay
# Assay type: functional
# Conditions: not given
row,SMILES,EC [nM]
1,COc1cc(C2C3=C(COC3=O)Nc3cc4c(cc32)OCCO4)cc2c1OCO2 (stereo unspecified),100
2,COc1cc(C2C3=C(COC3=O)Nc3cc4c(cc32)CCC4)cc2c1OCO2 (stereo unspecified),50
3,COc1cc(C2C3=C(COC3=O)Nc3cc4c(cc32)OCO4)c(OC)c(OC)c1OC (stereo unspecified),>10000
4,COc1cc(C2C3=C(COC3=O)Nc3cc4c(c(OC)c32)OCO4)cc(OC)c1OC (stereo unspecified),>2000
5,COc1ccc(C2C3=C(COC3=O)Nc3cc4c(cc32)OCO4)cc1OC (stereo unspecified),2000
6,COc1cc(C2C3=C(COC3=O)Nc3cc4c(cc32)OCO4)cc2c1OCO2 (racemic),50
7,COc1cc(C2C3=C(COC3=O)Nc3cc4c(cc32)OCO4)cc(OC)c1OC (stereo unspecified),2000
8,COc1cc(C2C3=C(O)OCC3=Nc3cc4c(cc32)OCCO4)cc(OC)c1OC (stereo unspecified),1000

# System: A549
# Experiment: Inhibition of microtubule polymerization in human A549 cells assessed as total disruption of interphase microtubule network at 0.1 uM after 8 hrs by immunofluorescence microscopy
# Assay type: cell-based
# Conditions: not given
# Outline: as §1
row,SMILES,inhibition
1,COc1cc(C2C3=C(COC3=O)Nc3cc4c(cc32)OCCO4)cc2c1OCO2 (stereo unspecified),Active
2,COc1cc(C2C3=C(COC3=O)Nc3cc4c(cc32)CCC4)cc2c1OCO2 (stereo unspecified),Active
3,COc1cc(C2C3=C(COC3=O)Nc3cc4c(cc32)OCO4)c(OC)c(OC)c1OC (stereo unspecified),Active
4,COc1cc(C2C3=C(COC3=O)Nc3cc4c(c(OC)c32)OCO4)cc(OC)c1OC (stereo unspecified),Active
5,COc1ccc(C2C3=C(COC3=O)Nc3cc4c(cc32)OCO4)cc1OC (stereo unspecified),Active
6,COc1cc(C2C3=C(COC3=O)Nc3cc4c(cc32)OCO4)cc2c1OCO2 (racemic),Active
7,COc1cc(C2C3=C(COC3=O)Nc3cc4c(cc32)OCO4)cc(OC)c1OC (stereo unspecified),Active
8,COc1cc(C2C3=C(O)OCC3=Nc3cc4c(cc32)OCCO4)cc(OC)c1OC (stereo unspecified),Active

# System: A549
# Experiment: Induction of apoptosis in human A549 cells assessed as late apoptotic cells at 10 to 100 nM after 48 hrs by annexin-V FITC/7-ADD staining-based flow cytometric analysis
# Assay type: functional, cell-based
# Conditions: not given
row,SMILES,Activity
1,COC(=O)Nc1nc2cc(C(=O)c3cccs3)ccc2[nH]1,inactive
2,COc1cc(C2C3=C(COC3=O)Nc3cc4c(cc32)OCO4)cc(OC)c1OC (stereo unspecified),inactive

# System: A549
# Experiment: Induction of apoptosis in human A549 cells assessed as necrotic cells at 10 to 100 nM after 48 hrs by annexin-V FITC/7-ADD staining-based flow cytometric analysis
# Assay type: functional, cell-based
# Conditions: not given
row,SMILES,Activity
1,COC(=O)Nc1nc2cc(C(=O)c3cccs3)ccc2[nH]1,Active
2,COc1cc(C2C3=C(COC3=O)Nc3cc4c(cc32)OCO4)cc(OC)c1OC (stereo unspecified),Active

# System: Paracentrotus lividus
# Experiment: Antimitotic activity against Paracentrotus lividus embryo assessed as cleavage alteration treated 10 to 25 mins post fertilization followed by 45 to 60 mins before the first mitotic cycle completion by sea urchin embryo assay
# Assay type: functional
# Conditions: not given
row,SMILES,EC [nM]
1,COc1cc(C2C3=C(COC3=O)Nc3cc4c(cc32)OCCO4)cc2c1OCO2 (stereo unspecified),5
2,COc1cc(C2C3=C(COC3=O)Nc3cc4c(cc32)CCC4)cc2c1OCO2 (stereo unspecified),2
3,COc1cc(C2C3=C(COC3=O)Nc3cc4c(cc32)OCO4)c(OC)c(OC)c1OC (stereo unspecified),1000
4,COc1cc(C2C3=C(COC3=O)Nc3cc4c(c(OC)c32)OCO4)cc(OC)c1OC (stereo unspecified),2000
5,COc1ccc(C2C3=C(COC3=O)Nc3cc4c(cc32)OCO4)cc1OC (stereo unspecified),5
6,COc1cc(C2C3=C(COC3=O)Nc3cc4c(cc32)OCO4)cc2c1OCO2 (racemic),5
7,COc1cc(C2C3=C(COC3=O)Nc3cc4c(cc32)OCO4)cc(OC)c1OC (stereo unspecified),50
8,COc1cc(C2C3=C(O)OCC3=Nc3cc4c(cc32)OCCO4)cc(OC)c1OC (stereo unspecified),200
